Source: PubChem BioAssay AID624467 (The Scripps Research Institute Molecular Screening Center, 2012)
About 3,600 (1%) of roughly 360,000 compounds were called active.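 Rule for the calls: active = activation above the mean activation of all test compounds in the run plus 3 SD (cut at about 38% in these data); inactive = the rest.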 Many of the other results were omitted from the sample, so actives are more common in it than they were.

Each compound was assayed against Trace amine-associated receptor 1 (Homo sapiens) (UniProt Q96RJ0) (assay: human TAAR1 agonists, primary screen, Fluo-8 calcium fluorescence, CHO RD-HGA16 cells (AID 624467)). Settings: CHO RD-HGA16 TAAR1, Fluo-8 calcium fluorescence; at 3 µM; stronger effect = higher value; vehicle wells 0%, saturating PEA agonist 100%.
Summary of the method: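 Test system: RD-HGA16 (CHO) cells co-expressing Gα16 and hTAAR1 | Doses: Single dose, 3 µM | Schedule: 17-24 h seeding, 75 min 37 °C dye, 30 min RT | Evaluation: % activation from peak over basal fluorescence ratio, DMSO-to-PEA scaled | Technique: Kinetic Fluo-8 calcium fluorescence | Benchmarks: Low control DMSO, high control PEA (EC100)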

Sequence of Trace amine-associated receptor 1 (Homo sapiens) (Q96RJ0 whole entry, looked up): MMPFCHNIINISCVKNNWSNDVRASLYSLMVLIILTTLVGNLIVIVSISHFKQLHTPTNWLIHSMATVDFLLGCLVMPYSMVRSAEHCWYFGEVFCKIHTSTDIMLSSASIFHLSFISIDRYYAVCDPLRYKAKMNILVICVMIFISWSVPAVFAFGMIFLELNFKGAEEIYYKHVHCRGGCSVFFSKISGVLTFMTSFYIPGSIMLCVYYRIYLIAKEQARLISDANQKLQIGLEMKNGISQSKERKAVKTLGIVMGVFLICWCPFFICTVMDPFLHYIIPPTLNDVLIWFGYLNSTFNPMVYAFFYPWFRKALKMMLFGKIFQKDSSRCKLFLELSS

SMILES	activation
O=C(NCC1(N2CCCCC2)CCCCC1)c1cccc(S(=O)(=O)Nc2ccccc2Cl)c1	-0.1% (inactive)
COc1cccc(N(CC(=O)N2CCc3ccccc3C2)S(C)(=O)=O)c1	47.3% (active)
CC(NC(=O)c1cc(-c2ccccc2)on1)c1ccccc1 (stereo unspecified)	52% (active)
NC[C@H](Cc1ccccc1)NCCc1cc(C(F)(F)F)cc(C(F)(F)F)c1	47.6% (active)
CC[C@H](NC(=O)[C@H](Cc1ccccc1)NC(=O)[C@H]1O[C@@H](n2cnc3c(=O)[nH]c(N)nc32)[C@H](O)[C@@H]1O)c1ccccc1	12.6% (inactive)
CC(Oc1ccc(Cl)cc1)C(=O)Nc1ncccn1 (stereo unspecified)	-0.09% (inactive)
COCc1[nH]nc2c1C(c1ccccc1)N(c1ccccc1)C2=O (stereo unspecified)	0.37% (inactive)
C=CC[C@]12C[C@@]3(O[C@H](c4ccc(C(F)(F)F)cc4)N=C3C[C@H](c3ccc(OC)cc3)[C@H]1C)N(C1CCN(Cc3ccccc3)CC1)C2=O	0.44% (inactive)
Cc1onc(-c2ccccc2)c1C(=O)NNC(=S)NC(=O)c1ccc(F)cc1	112% (active)
COc1ccc(NC(=O)COC(=O)Cn2c(C)nc3ccccc32)cc1OC	8.05% (inactive)
COCCCNC(=O)C[C@H]1C[C@@]2(C(=O)OC)C(=C[C@H](C(C)(C)C)O[C@@H]2C)N(Cc2ccc3c(c2)OCO3)C1=O	0.46% (inactive)
Cc1cc(C(F)F)n2nc(C(=O)Nc3ccc(S(=O)(=O)NC45CC6CC(CC(C6)C4)C5)cc3)nc2n1	6.82% (inactive)
CCCCn1c(N)c(N(CC(C)C)C(=O)C2CSC3(C)CCC(=O)N23)c(=O)[nH]c1=O (stereo unspecified)	4.3% (inactive)
CCCCC(=O)NNC(=S)NC(=O)C(c1ccccc1)c1ccccc1	137% (active)
Cc1ccc(CNC(=O)Cn2cnc(S(=O)(=O)N3CCCCC3)c2)o1	1.59% (inactive)
CC(=O)NC1=NN(C(C)=O)C(C)(c2ccc(Cl)s2)S1 (stereo unspecified)	5.71% (inactive)
Cc1ccc(NC(=O)Cn2c(C)csc2=O)cc1	0.43% (inactive)
C[C@H]1[C@H](c2ccccc2)Oc2cc(Br)ccc2S(=O)(=O)N1Cc1cccc(F)c1	2.18% (inactive)
CCCCCc1c(Cc2ccccc2)ncn1CCc1ccccc1OC	62.8% (active)
COC(=O)N1Cc2ccnnc2CC1c1ccccc1Br (stereo unspecified)	0.4% (inactive)
CC(Oc1ccc2ccccc2c1)C(=O)NNC(=S)NC(=O)c1ccco1 (stereo unspecified)	98.9% (active)
Cc1nc2c(C(=O)NCc3cccs3)cnn2c(C)c1Cc1ccc(F)cc1	-1.18% (inactive)

SMILES	activation
CCOC(=O)C1CCCN(C(=O)C2CCN(c3nnc(-n4cccc4)s3)CC2)C1 (stereo unspecified)	-0.39% (inactive)
O=C(Nc1ccc(Cl)cc1)Nc1ccc(Oc2cccnc2)nc1	35.4% (inactive)
O=c1[nH]c(-c2ccccc2)cn1C1CCN(Cc2ccc(-c3nc4ccc(F)cc4nc3-c3ccccc3)cc2)CC1	2.82% (inactive)
O=C(NNC(=O)c1cc(-c2ccccc2Cl)nc2ccccc12)c1csc(N2CCOCC2)n1	2.63% (inactive)
CN(C)C(CNC(=O)c1cccc(S(=O)(=O)Nc2ccc(Br)cc2)c1)c1ccco1 (stereo unspecified)	16.7% (inactive)
COc1ccc(CNC(=O)COC(=O)C(CCSC)N2C(=O)c3ccccc3C2=O)cc1 (stereo unspecified)	9.85% (inactive)
Cc1cc2cc3c(N)[nH]nc3nc2cc1C	2.1% (inactive)
CC(C)c1ccc(S(=O)(=O)NC2CCCC2)cc1	1.12% (inactive)
O=C(COc1ccc(Br)cc1F)NC1CCN(Cc2ccccc2)CC1	7.63% (inactive)
C=CCN=C1NC(c2cccc(C(F)(F)F)c2)C(C(=O)OC)=C(C)N1C (stereo unspecified)	-0.19% (inactive)
COc1ccc(-c2nc3n(c(=O)c2C#N)CCS3)c(OC)c1	1.68% (inactive)
Cc1ccccc1-c1nc(CS(=O)(=O)CC(=O)NC(C)c2ccccc2)c(C)o1 (stereo unspecified)	-0.93% (inactive)
CC1CCN(C(=O)c2cccc(S(=O)(=O)N3CCCc4ccccc43)c2)CC1	2.06% (inactive)
COc1ccc2c(c1)SC(C)CC2=O (stereo unspecified)	5.89% (inactive)
Cc1ccccc1S(=O)(=O)Cc1ccc(C(=O)NCCN2CCCCC2C)o1 (stereo unspecified)	8.73% (inactive)
O=C(O)/C=C/c1ccc(S(=O)(=O)N2CCCCCC2)cc1	4.85% (inactive)
NS(=O)(=O)c1ccc(NC(=S)Nc2ccc(Br)c(Cl)c2)cc1	42.6% (active)
CC(=O)Nc1ccccc1Sc1ccc2c3c(cccc13)C(=O)N(c1ccc(C)cc1)C2=O	47.3% (active)
Cc1noc(C)c1COC(=O)Cn1c(C)nc2ccccc21	1.89% (inactive)
CCOC(=O)/C=C/c1ccccc1O	0.06% (inactive)
CC(C)OC(=O)Cn1nc(C(F)(F)F)c2c1CCCC2	3.22% (inactive)
Cc1cc(C)c2cc(C#N)c(N3CCNCC3)nc2c1	69.6% (active)

SMILES	activation
O=C(NCC1CCN(Cc2ccccc2Cl)CC1)Nc1cccc(Cl)c1	2.1% (inactive)
CC1(C(=O)NS(=O)(=O)c2cccc(F)c2)CCN1C(=O)c1cccc2ccccc12 (stereo unspecified)	-0.17% (inactive)
CC(C)(C)OC(=O)N1CCN(C(=O)c2[nH]c(C(F)(F)F)nc2-c2ccccc2)CC1	1.1% (inactive)
CCCCNc1cccc2c1S(=O)(=O)N[C@@H](C)CO2	-1.01% (inactive)
Cc1cccc(C)c1NC(=O)N1CC(C)OC(C)C1 (stereo unspecified)	41.9% (active)
CCOC(=O)[C@]12CCCC=C1N(CCC1=CCCCC1)C(=O)[C@H](CC(=O)NCCCOC)C2	-0.95% (inactive)
NC(N)=Nc1nc2ccc(Br)cc2c(=O)[nH]1	10.5% (inactive)
Cc1cc(OC(=O)NCCc2ccc(F)cc2)ccc1F	3.75% (inactive)
COc1ccc(Cl)cc1C(=O)NNC(=S)NC(=O)/C=C/c1ccco1	55.3% (active)
O=C1CC(c2ccccc2)C(c2ccccc2)=NN1 (stereo unspecified)	2.78% (inactive)
COc1ccc2c(c1)C(=O)CC(c1ccccc1)O2 (stereo unspecified)	5.95% (inactive)
COc1ccc(OC)c(NC(=O)c2ccc3c(c2)CCN3S(C)(=O)=O)c1	2.63% (inactive)
CC(=O)c1c(N2CCN(c3ccc(F)cc3)CC2)nc(=S)n(-c2ccccc2)c1C	-0.41% (inactive)
CCCCc1c(-c2ccc(Cl)cc2)ncn1CCc1ccccc1OC	54.2% (active)
CCCCN1C(=O)C(CC(=O)NC(c2ccccc2)c2ccccc2)CC(C(=O)N2CCOCC2)=C1C (stereo unspecified)	0.19% (inactive)
N=C1C(c2nc3ccccc3[nH]2)=C(O)CN1NC(=O)c1c[nH]c2ccccc12	41.7% (active)
COc1ccc2c(c1)OC(O)(C(F)(F)C(F)F)CC2=O (stereo unspecified)	56.3% (active)
COCCn1nnnc1C(c1cc2ccc(OC)cc2[nH]c1=O)N1CCc2ccccc2C1 (stereo unspecified)	5.6% (inactive)
CCc1ccc(NC(=O)N2CCc3ccccc3C2)cc1	31% (inactive)
CN(C(=O)c1cccc(NC(=O)C2CCN(C(=O)OC(C)(C)C)CC2)c1)C1CCC1	12.7% (inactive)
CCCCOCC1CN(CCCC)S(=O)(=O)c2c(Oc3ccc(F)cc3)cccc2O1 (stereo unspecified)	1.51% (inactive)
COc1cc(/C=C2\SC(=O)NC2=O)ccc1OCc1ccc(Cl)nc1	0.37% (inactive)

SMILES	activation
CC(C)C(=O)Nc1ccc2c(c1)oc1ccccc12	6.67% (inactive)
CCOc1cc(C(=O)N2CCc3cc(OC)c(OC)cc3C2)ccc1OC(F)F	3.06% (inactive)
CCCCCc1c(-c2ccc(OC)c(OC)c2)ncn1CCc1ccccc1OC	60.6% (active)
CSc1ccccc1NC(=O)C(C)N1C(=O)c2ccccc2S1(=O)=O (stereo unspecified)	2.86% (inactive)
COC(=O)[C@]1(Cc2ccccc2)NC=C(C(=O)c2ccccc2)[C@@H]1c1cccc(OC)c1	0.41% (inactive)
Cc1ccc(O)c(/C=N/NC(=O)COc2ccc3c(C)cc(=O)oc3c2)c1	6.72% (inactive)
Cc1cccc(NC(=O)C(C)N2C(=O)C3C4CC(C(Br)C4Br)C3C2=O)c1 (stereo unspecified)	49.9% (active)
COCCNC(=S)N(C)[C@H]1C[C@H]2c3[nH]c4ccccc4c3CCN2C[C@H]1[C@H](C)O	3.21% (inactive)
OC(c1ccccc1)(c1ccccc1)C1CCN(CCCOc2ccc(-c3ccsc3)cc2)CC1	35.3% (inactive)
Cc1cccc(CCNS(=O)(=O)c2ccc3c(c2)NC(=O)CO3)c1	5.47% (inactive)
CCCCN1C(=O)C(C)=C(C)C1OCCc1ccc(OC)c(OC)c1 (stereo unspecified)	2.56% (inactive)
Cc1cccc(N2CCN(C(=O)c3cnn4c(C(F)F)cc(-c5ccccc5)nc34)CC2)c1C	-0.23% (inactive)
CN(c1cccc(NC(=O)c2ccc(CN3CCc4ccccc4C3)cc2)c1)S(C)(=O)=O	7.79% (inactive)
OC(c1ccccc1)(c1ccccc1)C1CCN(CCCOc2ccccc2)CC1	23.6% (inactive)
CCN(CC)Cc1nc2sc(C)c(C)c2c(=O)[nH]1	7.06% (inactive)
Cc1ccc2cc(C)c(N3CCC(C)CC3)nc2c1	17.1% (inactive)
O=S(=O)(NCCc1ccccc1)c1ccccc1	15.9% (inactive)
CCOC(=O)N(Cc1ccccc1)C1CC1	3.18% (inactive)
OC(CCl)CCl	4.28% (inactive)
COC(=O)[C@H](Cc1ccccc1)NC(=O)N1CC(C)OC(C)C1 (stereo partly specified)	-0.71% (inactive)
